Source: ChEMBL document CHEMBL3779815, “Synthesis of newer 1,2,3-triazole linked chalcone and flavone hybrid compounds and evaluation of their antimicrobial and cytotoxic activities” (Eur J Med Chem, 2016)
Converted amounts (≈) assume the structure as drawn.

Legend:
Staphylococcus aureus = assay: Antibacterial activity against Staphylococcus aureus […] after 18 to 24 hrs by micro-dilution method; format: functional
Escherichia coli = assay: Antibacterial activity against Escherichia coli ATCC 35218 after 18 to 24 hrs by micro-dilution method; format: functional
Candida albicans [1] = assay: Antifungal activity against Candida albicans clinical isolate after 18 to 24 hrs by micro-dilution method; format: functional
How it was run: (§1)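 Microdilution MIC run as the antibacterial protocol but on Sabouraud dextrose […] pH 7.3±0.2; compounds 100 to 0.78 μg/mL in twofold steps; saline-prepared inocula 1-2 × 10⁷ cfu/mL, 0.01 mL added; 37 °C aerobic, 18-24 h; MIC read as lowest concentration without visible growth or turbidity; fluconazole reference.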

Pseudomonas aeruginosa = assay: Antibacterial activity against Pseudomonas aeruginosa […] after 18 to 24 hrs by micro-dilution method; format: functional
[2] = Cytotoxicity against human HuH7 cells after 72 hrs by MTT assay; format: cell-based, Huh-7
How it was run: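 Huh-7 cells, 4 × 10³/well in DMEM with 10% FBS and penicillin-streptomycin-glutamine; eight 2-fold dilutions 100-0.78 μg/mL, 72 h; MTT added 2-4 h, then isopropanol/Triton X-100/HCl solubilization 2 h dark, RT; absorbance 570 nm; CC50 as mean of at least two experiments in duplicate.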

Candida parapsilosis = assay: Antifungal activity against Candida parapsilosis ATCC 22019 after 18 to 24 hrs by micro-dilution method; format: functional; settings: Lodderomyces parapsilosis; how it was run: as §1
Enterococcus faecalis = assay: Antibacterial activity against Enterococcus faecalis ATCC 29212 after 18 to 24 hrs by micro-dilution assay; format: functional
Aspergillus niger = assay: Antifungal activity against Aspergillus niger clinical isolate after 18 to 24 hrs by micro-dilution method; format: functional; how it was run: as §1
Cryptococcus neoformans = assay: Antifungal activity against Cryptococcus neoformans clinical isolate after 18 to 24 hrs by micro-dilution method; format: functional; how it was run: as §1
Shigella boydii = assay: Antibacterial activity against Shigella boydii clinical isolate after 18 to 24 hrs by micro-dilution method; format: functional
Candida albicans [3] = assay: Antifungal activity against Candida albicans ATCC 90028 after 18 to 24 hrs by micro-dilution method; format: functional; how it was run: as §1
Klebsiella pneumoniae = assay: Antibacterial activity against Klebsiella pneumoniae ATCC 27736 after 18 to 24 hrs by micro-dilution method; format: functional
Candida tropicalis = assay: Antifungal activity against Candida tropicalis ATCC 750 after 18 to 24 hrs by micro-dilution method; format: functional; how it was run: as §1
Plasmodium falciparum = assay: Antimalarial activity against erythrocytic stage of chloroquine sensitive Plasmodium falciparum 3D7 assessed as inhibition of parasitemia after 48 hrs by Giemsa staining based microscopic analysis; format: functional, organism-based; settings: 3D7, 48 h
How it was run: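 Asynchronous culture on human O⁺ erythrocytes, 1-1.5% parasitemia, 4% hematocrit, RPMI-1640 with HEPES, NaHCO₃, glutamine, gentamycin, Albumax II; drug 0.10-100 μg/mL, 48 h, 37 °C, medium changed at 24 h; triplicate wells; Giemsa thin smears, about 4,000 erythrocytes counted at 1,000X; % parasitemia inhibition versus control gives IC50.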

Aspergillus fumigatus = assay: Antifungal activity against Aspergillus fumigatus clinical isolate after 18 to 24 hrs by micro-dilution method; format: functional; how it was run: as §1
Arthrodermataceae = assay: Antifungal activity against Dermatophyte clinical isolate after 18 to 24 hrs by micro-dilution method; format: functional; how it was run: as §1

Row | Compound | MIC (Staphylococcus aureus) [µg/mL] | MIC (Escherichia coli) [µg/mL] | MIC (Candida albicans [1]) [µg/mL] | MIC (Pseudomonas aeruginosa) [µg/mL] | CC50 at 72 h [2] [µg/mL] | MIC (Candida parapsilosis) [µg/mL] | MIC (Enterococcus faecalis) [µg/mL] | MIC (Aspergillus niger) [µg/mL] | MIC (Cryptococcus neoformans) [µg/mL] | MIC (Shigella boydii) [µg/mL] | MIC (Candida albicans [3]) [µg/mL] | MIC (Klebsiella pneumoniae) [µg/mL] | MIC (Candida tropicalis) [µg/mL] | IC50 (Plasmodium falciparum) [µg/mL] | MIC (Aspergillus fumigatus) [µg/mL] | MIC (Arthrodermataceae) [µg/mL]
1 | COc1cc(O)c(C(=O)/C=C/c2ccc(OCc3cn(-c4ccc(F)cc4Cl)nn3)c(OC)c2)c(OC)c1 | 6.25 (≈ 11.6 µM) | 12.5 (≈ 23.2 µM) | > 100 | 12.5 (≈ 23.2 µM) | > 100 | > 100 | 6.25 (≈ 11.6 µM) | 100 (≈ 185 µM) | > 100 | 12.5 (≈ 23.2 µM) | 50 (≈ 92.6 µM) | 25 (≈ 46.3 µM) | 100 (≈ 185 µM) | 6.27 (≈ 11.6 µM) | > 100 | 25 (≈ 46.3 µM)
2 | COc1cc(O)c(C(=O)/C=C/c2ccc(OCc3cn(-c4ccccc4Cl)nn3)c(OCc3cn(-c4ccccc4Cl)nn3)c2)c(OC)c1 | > 100 | > 100 | > 100 | > 100 | > 100 | > 100 | > 100 | > 100 | > 100 | > 100 | > 100 | > 100 | > 100 | 8.38 (≈ 12 µM) | > 100 | > 100
3 | COc1cc(O)c(C(=O)/C=C/c2ccc(OCc3cn(-c4ccc(Cl)cc4)nn3)c(OCc3cn(-c4ccc(Cl)cc4)nn3)c2)c(OC)c1 | > 100 | 100 (≈ 143 µM) | > 100 | > 100 | > 100 | > 100 | > 100 | > 100 | > 100 | > 100 | > 100 | 100 (≈ 143 µM) | > 100 | 12.8 (≈ 18.2 µM) | > 100 | > 100
4 | OC(Cn1cncn1)(Cn1cncn1)c1ccc(F)cc1F [FLUCONAZOLE] | – | – | 0.5 (≈ 1.63 µM) | – | – | 0.5 (≈ 1.63 µM) | – | 2 (≈ 6.53 µM) | 2 (≈ 6.53 µM) | – | 0.5 (≈ 1.63 µM) | – | 0.5 (≈ 1.63 µM) | – | 2 (≈ 6.53 µM) | 4 (≈ 13.1 µM)
5 | COc1cc(OC)c2c(=O)cc(-c3ccc(OCc4cn(-c5ccc(F)c(Cl)c5)nn4)c(OCc4cn(-c5ccc(F)c(Cl)c5)nn4)c3)oc2c1 | > 100 | 100 (≈ 136 µM) | > 100 | 100 (≈ 136 µM) | > 100 | > 100 | > 100 | 100 (≈ 136 µM) | > 100 | > 100 | > 100 | > 100 | 100 (≈ 136 µM) | 10.4 (≈ 14.2 µM) | > 100 | > 100
6 | COc1cc(O)c(C(=O)/C=C/c2ccc(OCc3cn(-c4ccc(F)c(Cl)c4)nn3)c(OCc3cn(-c4ccc(F)c(Cl)c4)nn3)c2)c(OC)c1 | > 100 | > 100 | > 100 | > 100 | > 100 | > 100 | 100 (≈ 136 µM) | > 100 | > 100 | 100 (≈ 136 µM) | > 100 | > 100 | > 100 | 10.9 (≈ 14.8 µM) | > 100 | > 100
7 | COc1cc(OC)c2c(=O)cc(-c3ccc(OCc4cn(-c5ccc(F)c(Cl)c5)nn4)c(OC)c3)oc2c1 | > 100 | > 100 | 12.5 (≈ 23.2 µM) | > 100 | > 100 | 12.5 (≈ 23.2 µM) | > 100 | 50 (≈ 92.9 µM) | 6.25 (≈ 11.6 µM) | > 100 | 12.5 (≈ 23.2 µM) | > 100 | 12.5 (≈ 23.2 µM) | 4.48 (≈ 8.33 µM) | 50 (≈ 92.9 µM) | 12.5 (≈ 23.2 µM)
8 | COc1cc(OC)c2c(=O)cc(-c3ccc(OCc4cn(-c5ccc(Cl)cc5)nn4)c(OCc4cn(-c5ccc(Cl)cc5)nn4)c3)oc2c1 | 12.5 (≈ 17.9 µM) | 6.25 (≈ 8.96 µM) | > 100 | 12.5 (≈ 17.9 µM) | > 100 | > 100 | 12.5 (≈ 17.9 µM) | > 100 | > 100 | 25 (≈ 35.8 µM) | > 100 | 12.5 (≈ 17.9 µM) | > 100 | 11.3 (≈ 16.2 µM) | > 100 | > 100
